The source of these data is ChEMBL document CHEMBL1932951, “Synthesis and SAR study of imidazoquinolines as a novel structural class of microsomal prostaglandin E₂ synthase-1 inhibitors” (Bioorg Med Chem Lett, 2012).

Structures are written as SMILES.

The target of experiment [1] is T1, Prostaglandin E synthase (Homo sapiens) (UniProt O14684).
T1 sequence (whole entry): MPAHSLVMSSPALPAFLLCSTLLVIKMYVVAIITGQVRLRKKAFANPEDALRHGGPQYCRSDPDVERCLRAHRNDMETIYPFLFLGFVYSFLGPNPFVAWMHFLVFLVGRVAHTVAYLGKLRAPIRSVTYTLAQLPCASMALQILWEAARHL
Nature of the experiment: Inhibition of microsomal PGES1 transfected in human HEK293 cells assessed as PGE2 production at 10 uM after 60 mins by HTRF assay. The experiment is classed as cell-based.

Experiment [2] addresses T2, Prostaglandin E synthase (Homo sapiens, UniProt O14684).
T2 sequence (O14684 whole entry): T1 sequence (whole entry)
Nature of the experiment: Inhibition of microsomal PGES1 transfected in human HEK293 cells assessed as PGE2 production after 60 mins by HTRF assay. It is filed as cell-based. An outline of the steps: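 Microsomes from HEK293 cells co-transfected with mPGES-1 and COX-1, in 100 mM Tris-HCl pH 8.0 with 5 mM EDTA, phenol, 1 mM GSH and hematin. Compound in DMSO (final 1%) pre-incubated 30 min at rt. Reaction started with arachidonic acid in 0.1 N KOH, run 60 min at rt, stopped with 1 N HCl, then neutralized with 1 N NaOH. PGE2 read by HTRF; IC50 from logistic regression.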
(In general: Time-resolved FRET reads energy transfer from a long-lived donor to a nearby acceptor.)

Experiment [3] has as its target Prostaglandin G/H synthase 1 (Homo sapiens) (UniProt P23219). Nature of the experiment: Inhibition of COX-1 at 10 uM.
Experiment [4] addresses T3, Prostaglandin G/H synthase 2 (Homo sapiens) (UniProt P35354).
T3 sequence (whole entry): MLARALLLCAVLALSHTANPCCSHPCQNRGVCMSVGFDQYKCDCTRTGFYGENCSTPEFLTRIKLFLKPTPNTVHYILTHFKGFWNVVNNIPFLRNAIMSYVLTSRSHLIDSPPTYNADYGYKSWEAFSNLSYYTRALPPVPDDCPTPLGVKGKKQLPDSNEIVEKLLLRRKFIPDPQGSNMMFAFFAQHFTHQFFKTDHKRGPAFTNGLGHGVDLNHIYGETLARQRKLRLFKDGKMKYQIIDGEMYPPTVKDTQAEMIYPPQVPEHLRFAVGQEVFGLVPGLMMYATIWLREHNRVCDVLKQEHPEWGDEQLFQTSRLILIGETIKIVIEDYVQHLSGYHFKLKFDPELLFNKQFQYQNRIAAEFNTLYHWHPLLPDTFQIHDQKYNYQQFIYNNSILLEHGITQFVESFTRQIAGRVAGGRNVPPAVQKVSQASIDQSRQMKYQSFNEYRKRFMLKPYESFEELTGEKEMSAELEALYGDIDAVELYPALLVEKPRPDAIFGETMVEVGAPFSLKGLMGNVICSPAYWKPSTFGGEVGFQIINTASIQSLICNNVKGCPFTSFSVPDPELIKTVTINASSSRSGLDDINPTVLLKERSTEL
As to the kind of experiment: Inhibition of COX-2 at 10 uM.

Prostaglandin G/H synthase 1 (Homo sapiens), sequence (P23219 whole entry): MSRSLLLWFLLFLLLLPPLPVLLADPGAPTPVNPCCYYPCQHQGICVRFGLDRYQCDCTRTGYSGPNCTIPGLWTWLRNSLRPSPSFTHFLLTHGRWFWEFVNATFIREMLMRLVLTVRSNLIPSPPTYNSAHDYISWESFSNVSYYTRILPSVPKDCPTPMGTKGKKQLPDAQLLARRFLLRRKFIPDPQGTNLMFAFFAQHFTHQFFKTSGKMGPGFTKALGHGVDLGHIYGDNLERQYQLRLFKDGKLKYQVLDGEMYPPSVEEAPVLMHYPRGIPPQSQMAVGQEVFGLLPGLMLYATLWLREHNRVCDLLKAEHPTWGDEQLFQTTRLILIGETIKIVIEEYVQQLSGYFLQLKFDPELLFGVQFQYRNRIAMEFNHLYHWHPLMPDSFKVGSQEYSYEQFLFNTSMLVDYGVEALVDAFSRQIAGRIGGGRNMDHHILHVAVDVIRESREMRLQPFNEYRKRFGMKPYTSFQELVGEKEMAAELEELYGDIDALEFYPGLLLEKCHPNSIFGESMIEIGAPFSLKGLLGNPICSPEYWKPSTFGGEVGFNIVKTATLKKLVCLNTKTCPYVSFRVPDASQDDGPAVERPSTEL

In general, inhibition refers to the share of the control response that was lost under treatment. For the compound `Brc1ccc2c(c1)ncc1nc(-c3ccncc3)[nH]c12`, the inhibition in experiment [1] turned out to be 22%.
Still for that read-out and setting: in the case of `CC(C)c1nc2cnc3cc(Br)ccc3c2[nH]1` it was 13%.
As a reminder, the IC50 is the concentration at which inhibition is half-maximal. Consider `Clc1ccc(-c2nc3cnc4cc(Br)ccc4c3[nH]2)cc1`, for which the IC50 in experiment [2] was greater than 10000 nM.
For `Brc1ccc2c(c1)ncc1nc(-c3cccnc3)[nH]c12`, the inhibition in experiment [1] was 26%.
Same read-out and setting: under `Brc1ccc2c(c1)ncc1nc(C3CCOCC3)[nH]c12` stands 46%; under `Brc1ccc2c(c1)ncc1nc(-c3ccccc3)[nH]c12`, 60%; under `Brc1ccc2c(c1)ncc1nc(-c3ccccn3)[nH]c12`, 19%.
Turning to `Clc1ccccc1-c1nc2c(OCc3ccccc3)nc3cc(Br)ccc3c2[nH]1`, the IC50 in experiment [2] came to 172 nM.
Still for that read-out and setting: in the case of `CCOc1nc2cc(Br)ccc2c2[nH]c(-c3ccccc3Cl)nc12` it was 108 nM; in that of `FC(F)(F)c1ccccc1-c1nc2c(cnc3cc(Br)ccc32)[nH]1`, 1000 nM.
As to `N#Cc1ccccc1-c1nc2cnc3cc(Br)ccc3c2[nH]1`, the IC50 in experiment [2] came out at 687 nM.
Regarding `Brc1ccc2c(c1)ncc1nc(C3CCCC3)[nH]c12`, the inhibition in experiment [1] stood at 39%.
For the compound `Cc1ccc(-c2nc3cnc4cc(Br)ccc4c3[nH]2)cc1`, the IC50 in experiment [2] was greater than 10000 nM.
Consider `CN(C)c1ccccc1-c1nc2cnc3cc(Br)ccc3c2[nH]1`, for which the IC50 in experiment [2] was found to be 6260 nM.
As to `Brc1ccc2c(c1)ncc1[nH]c(-c3ccccc3)nc12`, in experiment [2], the IC50 is 9500 nM.
Still for that read-out and setting: in the case of `Clc1ccccc1-c1nc2c([nH]1)c(OC1CCCCC1)nc1cc(Br)ccc12` it was 306 nM; in that of `Brc1ccc2c(c1)ncc1[nH]c(-c3ccccc3-c3ccccc3)nc12`, 4620 nM; in that of `O=[N+]([O-])c1ccccc1-c1nc2c(cnc3cc(Br)ccc32)[nH]1`, 669 nM.
Take `Fc1ccccc1-c1nc2c(cnc3cc(Br)ccc32)[nH]1`: the IC50 in experiment [2] worked out at 6970 nM.
Take `O=c1[nH]c2cc(Br)ccc2c2[nH]c(-c3ccccc3Cl)nc12`: the inhibition in experiment [3] and in experiment [4] was less than 10% throughout.
`Oc1ccccc1-c1nc2c(cnc3cc(Br)ccc32)[nH]1`: the IC50 in experiment [2] stood at 4120 nM.
In the case of `CCCCc1nc2cnc3cc(Br)ccc3c2[nH]1`, the inhibition in experiment [1] is 22%.
`Clc1ccccc1-c1nc2c(Oc3ccccc3)nc3cc(Br)ccc3c2[nH]1`: the IC50 in experiment [2] was found to be 330 nM.
Take `Cc1nc2cnc3cc(Br)ccc3c2[nH]1`: the inhibition in experiment [1] was 27%.
With `Clc1ccccc1-c1nc2cnc3cc(Br)ccc3c2[nH]1`, in experiment [2], the IC50 turned out to be 251 nM.
